Experimental data as given in ChEMBL document CHEMBL3352498, “Membrane active phenylalanine conjugated lipophilic norspermidine derivatives with selective antibacterial activity” (J Med Chem, 2014).
Calls of active or inactive are those of the source. The rule behind the calls is not given here.

What was measured:
Staphylococcus aureus [1] = assay: Antimicrobial activity against methicillin-resistant Staphylococcus aureus ATCC 33591 after 24 hrs by broth microdilution method; format: functional
In short: (§1)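 Broth microdilution per CLSI, 24 h at 37 °C. Inoculum is a 6 h 37 °C culture diluted to ~10^5 CFU/mL (yeast–dextrose broth for MRSA and K. pneumoniae). 50 μL of 2-fold dilutions in water plus 150 μL bacteria. Read by OD600, triplicates, run at least twice. MIC is taken from a sigmoidal fit as the point where OD equals the bacteria-free control.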

[2] = Critical micelle concentration of the compound; format: ADME
In short: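 Static light scattering at 90° (excitation and emission 400 nm) on compound dissolved at 500 μg/mL in yeast–dextrose broth at room temperature, measured over successive dilutions; cmc taken from the inflection point where intensity rises steeply then falls after a local maximum.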

Staphylococcus aureus [3] = assay: Antimicrobial activity against Staphylococcus aureus MTCC 737 after 24 hrs by broth microdilution method; format: functional
In short: (§2)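 Broth microdilution per CLSI: 6 h cultures (37 °C) diluted to ~10^5 CFU/mL; 2-fold serial dilutions in sterile water added to bacteria; 24 h at 37 °C; OD600 read. Triplicates, experiment done at least twice; mean OD vs concentration fitted sigmoidally, MIC taken where OD matched the no-bacteria control. E. coli grown in LB broth, S. aureus in yeast–dextrose broth.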

Enterococcus faecium [4] = assay: Antimicrobial activity against vancomycin-resistant Enterococcus faecium ATCC 51559 after 24 hrs by broth microdilution method; format: functional; in short: as §1
Enterococcus faecium [5] = assay: Antimicrobial activity against Enterococcus faecium ATCC 19634 after 24 hrs by broth microdilution method; format: functional
Escherichia coli [6] = assay: Antimicrobial activity against Escherichia coli MTCC 443 after 24 hrs by broth microdilution method; format: functional; in short: as §2
Klebsiella pneumoniae = assay: Antimicrobial activity against beta-lactam-resistant Klebsiella pneumoniae ATCC 700603 after 24 hrs by broth microdilution method; format: functional; in short: as §1
[7] = Hemolytic activity in human erythrocytes after 1 hr by spectrophotometry; format: ADME, cell-based, Erythrocyte
In short: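 Fresh heparinised human erythrocytes suspended to 5 vol % in PBS pH 7.4, mixed with serially diluted compound, 1 h at 37 °C; no-compound and 1 vol % Triton X-100 controls. Supernatant A540 after centrifugation gave % hemolysis; triplicates averaged, sigmoidal fit gave HC50.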

Staphylococcus aureus [8] = assay: Bactericidal activity against Staphylococcus aureus MTCC 737 assessed as log reduction in CFU/ml at 6 times MIC by time-kill assay relative to control; format: functional
Escherichia coli [9] = assay: Antimicrobial activity against Escherichia coli MTCC 443 assessed as leakage of K+ at 12 times MIC using PBFI-AM by fluorescence spectroscopy; format: functional, organism-based
Staphylococcus aureus [10] = assay: Bactericidal activity against Staphylococcus aureus MTCC 737 assessed as log reduction in CFU/ml at 6 times MIC at 15 mins by time-kill assay relative to control; format: functional
Staphylococcus aureus [11] = assay: Antimicrobial activity against Staphylococcus aureus MTCC 737 at sub-MIC measured after 20 passages by broth microdilution method; format: functional, organism-based
Staphylococcus aureus [12] = assay: Antimicrobial activity against Staphylococcus aureus MTCC 737 assessed as membrane depolarization at 12 times MIC using DiSC3 by fluorescence spectroscopy; format: functional, organism-based
In short: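 Mid-log S. aureus washed and resuspended in 5 mM HEPES, 5 mM glucose, 100 mM KCl (1:1:1); 2 μM DiSC3(5) added, 20 min preincubation.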

Escherichia coli [13] = assay: Antimicrobial activity against Escherichia coli MTCC 443 assessed as membrane permeabilization at 12 times MIC by propidium iodide staining method; format: functional, organism-based
Staphylococcus aureus [14] = assay: Antimicrobial activity against Staphylococcus aureus MTCC 737 assessed as increase in MIC measured after 20 passages by broth microdilution method relative to control; format: functional
Staphylococcus aureus [15] = assay: Antimicrobial activity against Staphylococcus aureus MTCC 737 after 4 hrs by broth microdilution method in presence of 50% human plasma; format: functional, organism-based
In short: (§3)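 Compound mixed 1:1 with fresh human plasma (50% plasma) and held at 37 °C; at 0, 2, 4, 6, 12 and 24 h aliquots were diluted 2-fold in 0.9% saline.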

Staphylococcus aureus [16] = assay: Ratio of MIC for Staphylococcus aureus MTCC 737 after 4 hrs in presence of 50% human serum to MIC for Staphylococcus aureus MTCC 737 after 4 hrs; format: functional
In short: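 Compound mixed 1:1 with human serum (50% serum) and held at 37 °C; at 0, 2 and 4 h the mixture was serially 2-fold diluted in 0.9% saline. Activity against S. aureus then tested in triplicate by the standard broth microdilution MIC protocol.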

Escherichia coli [17] = assay: Antimicrobial activity against Escherichia coli MTCC 443 assessed as increase in MIC measured after 30 passages by broth microdilution method relative to control; format: functional
Staphylococcus aureus [18] = assay: Antimicrobial activity against Staphylococcus aureus MTCC 737 after 2 hrs by broth microdilution method in presence of 50% human plasma; format: functional, organism-based; in short: as §3
[19] = Cytotoxicity against mouse RAW264.7 cells after 1 hr by MTT assay; format: cell-based; details: raw264.7, 1 h
In short: (§4)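 RAW 264.7 cells grown in DMEM with 10% FBS to ~70–80% confluency, exposed to serially diluted compound 1 h at 37 °C, 5% CO2; untreated and Triton X-100 controls. MTT (5 mg/mL) 4 h, formazan dissolved in DMSO, OD 570 nm; viability normalised to controls, triplicates, sigmoidal fit for 50% viability.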

Staphylococcus aureus [20] = assay: Antimicrobial activity against Staphylococcus aureus MTCC 737 assessed as leakage of K+ at 12 times MIC using PBFI-AM by fluorescence spectroscopy; format: functional, organism-based
Staphylococcus aureus [21] = assay: Antimicrobial activity against Staphylococcus aureus MTCC 737 assessed as membrane permeabilization at 12 times MIC by propidium iodide staining method; format: functional, organism-based
Escherichia coli [22] = assay: Antimicrobial activity against Escherichia coli MTCC 443 at sub-MIC measured after 30 passages by broth microdilution method; format: functional, organism-based
[23] = Cytotoxicity against mouse RAW264.7 cells at 16 ug/ml after 1 hr by MTT assay; format: cell-based; details: raw264.7, 1 h; in short: as §4

CCCCCCCCCC(=O)N(CCCNC(=O)[C@@H](N)Cc1ccccc1)CCCNC(=O)[C@@H](N)Cc1ccccc1.O=C(O)C(F)(F)F.O=C(O)C(F)(F)F
MIC (Staphylococcus aureus [1]; ATCC 33591, 24 h): 20 µg/mL | CMC [2]: 156 µg/mL | MIC (Staphylococcus aureus [3]; MTCC 737, 24 h): 15 µg/mL | MIC (Enterococcus faecium [4]; ATCC 51559, 24 h): 14 µg/mL | MIC (Enterococcus faecium [5]; ATCC 19634, 24 h): 29 µg/mL | MIC (Escherichia coli [6]; MTCC 443, 24 h): 19 µg/mL | MIC (Klebsiella pneumoniae; ATCC 700603, 24 h): 57 µg/mL | HC50 at 1 h [7]: 187 µg/mL

CCCCCCCCCCCCCC(=O)N(CCCNC(=O)[C@@H](N)Cc1ccccc1)CCCNC(=O)[C@@H](N)Cc1ccccc1.O=C(O)C(F)(F)F.O=C(O)C(F)(F)F
MIC (Staphylococcus aureus [1]; ATCC 33591, 24 h): 4.1 µg/mL | MIC (Staphylococcus aureus [3]; MTCC 737, 24 h): 6 µg/mL | MIC (Enterococcus faecium [4]; ATCC 51559, 24 h): 2.4 µg/mL | MIC (Enterococcus faecium [5]; ATCC 19634, 24 h): 4.5 µg/mL | MIC (Escherichia coli [6]; MTCC 443, 24 h): 14 µg/mL | MIC (Klebsiella pneumoniae; ATCC 700603, 24 h): 16 µg/mL | HC50 at 1 h [7]: 124 µg/mL

CCCCCCCCCCCCCCCC(=O)N(CCCNC(=O)[C@@H](N)Cc1ccccc1)CCCNC(=O)[C@@H](N)Cc1ccccc1.O=C(O)C(F)(F)F.O=C(O)C(F)(F)F
MIC (Staphylococcus aureus [1]; ATCC 33591, 24 h): 4.6 µg/mL | MIC (Staphylococcus aureus [3]; MTCC 737, 24 h): 9 µg/mL | MIC (Enterococcus faecium [4]; ATCC 51559, 24 h): 2.7 µg/mL | MIC (Enterococcus faecium [5]; ATCC 19634, 24 h): 7.6 µg/mL | MIC (Escherichia coli [6]; MTCC 443, 24 h): 227 µg/mL | MIC (Klebsiella pneumoniae; ATCC 700603, 24 h): 62 µg/mL | HC50 at 1 h [7]: 74 µg/mL

CCCCCCCCCCCC(=O)N(CCCNC(=O)[C@H](N)Cc1ccccc1)CCCNC(=O)[C@H](N)Cc1ccccc1.O=C(O)C(F)(F)F.O=C(O)C(F)(F)F
MIC (Staphylococcus aureus [1]; ATCC 33591, 24 h): 4.2 µg/mL | FC (Staphylococcus aureus [8]): 3 | Activity (Escherichia coli [9]): Active | FC (Staphylococcus aureus [10]): 3 | CMC [2]: 40 µg/mL | Activity (Staphylococcus aureus [11]): Active | MIC (Staphylococcus aureus [3]; MTCC 737, 24 h): 3.5 µg/mL | Activity (Staphylococcus aureus [12]): Active | Activity (Escherichia coli [13]): Active | fold change (FC) (Staphylococcus aureus [14]): 800 | Activity (Staphylococcus aureus [15]): Active | MIC (Enterococcus faecium [4]; ATCC 51559, 24 h): 2.4 µg/mL | MIC (Enterococcus faecium [5]; ATCC 19634, 24 h): 2.8 µg/mL | fold change (FC) (Staphylococcus aureus [16]): 2 | MIC (Escherichia coli [6]; MTCC 443, 24 h): 10 µg/mL | fold change (FC) (Escherichia coli [17]): 250 | Activity (Staphylococcus aureus [18]): Active | MIC (Klebsiella pneumoniae; ATCC 700603, 24 h): 6.5 µg/mL | Activity [19]: Non-toxic | Activity (Staphylococcus aureus [20]): Active | Activity (Staphylococcus aureus [21]): Active | Activity (Escherichia coli [22]): Active | HC50 at 1 h [7]: 209 µg/mL | Activity [23]: Non-toxic

N[C@@H](Cc1ccccc1)C(=O)NCCCNCCCNC(=O)[C@@H](N)Cc1ccccc1.O=C(O)C(F)(F)F.O=C(O)C(F)(F)F.O=C(O)C(F)(F)F
MIC (Staphylococcus aureus [3]; MTCC 737, 24 h): > 250 µg/mL | MIC (Enterococcus faecium [4]; ATCC 51559, 24 h): > 250 µg/mL | MIC (Enterococcus faecium [5]; ATCC 19634, 24 h): > 250 µg/mL | MIC (Escherichia coli [6]; MTCC 443, 24 h): > 250 µg/mL | MIC (Klebsiella pneumoniae; ATCC 700603, 24 h): > 250 µg/mL

N[C@@H](Cc1ccccc1)C(=O)NCCCN(CCCNC(=O)[C@@H](N)Cc1ccccc1)C(=O)[C@@H](N)Cc1ccccc1.O=C(O)C(F)(F)F.O=C(O)C(F)(F)F.O=C(O)C(F)(F)F
MIC (Staphylococcus aureus [3]; MTCC 737, 24 h): > 250 µg/mL | MIC (Enterococcus faecium [4]; ATCC 51559, 24 h): > 250 µg/mL | MIC (Enterococcus faecium [5]; ATCC 19634, 24 h): > 250 µg/mL | MIC (Escherichia coli [6]; MTCC 443, 24 h): > 250 µg/mL | MIC (Klebsiella pneumoniae; ATCC 700603, 24 h): > 250 µg/mL

CCCCCCCCCCCCCCCC(=O)N(CCCN)CCCN.O=C(O)C(F)(F)F.O=C(O)C(F)(F)F
MIC (Staphylococcus aureus [1]; ATCC 33591, 24 h): 11 µg/mL | MIC (Staphylococcus aureus [3]; MTCC 737, 24 h): 12 µg/mL | MIC (Enterococcus faecium [4]; ATCC 51559, 24 h): 2.4 µg/mL | MIC (Enterococcus faecium [5]; ATCC 19634, 24 h): 2.8 µg/mL | MIC (Escherichia coli [6]; MTCC 443, 24 h): 14 µg/mL | MIC (Klebsiella pneumoniae; ATCC 700603, 24 h): 65 µg/mL | HC50 at 1 h [7]: 52 µg/mL

COLISTIN
MIC (Staphylococcus aureus [1]): 68 µg/mL | MIC (Staphylococcus aureus [3]): 25 µg/mL | MIC (Enterococcus faecium [4]): > 250 µg/mL | MIC (Enterococcus faecium [5]): > 250 µg/mL | MIC (Escherichia coli [6]): 0.5 µg/mL | MIC (Klebsiella pneumoniae): 1.5 µg/mL
